ChEMBL document CHEMBL4373711, “Development of 3,5-Dinitrophenyl-Containing 1,2,4-Triazoles and Their Trifluoromethyl Analogues as Highly Efficient Antitubercular Agents Inhibiting Decaprenylphosphoryl-β-d-ribofuranose 2'-Oxidase” (J Med Chem, 2019)
In brackets after ≈: the same amount, converted by molar mass. Activity calls are given as the source filed them. No cut-off for these calls is given here.

Key:
[1] = system: Mycobacterium kansasii; experiment: Antimycobacterial activity against Mycobacterium kansasii CNCTC My 235/80 after 7 days; type: functional; conditions: CNCTC My 235/80, 168 h
How it was run: (§1)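 Microdilution in Šula's semisynthetic medium; compounds in DMSO at 32–0.03 µM. Inoculum from 1.0 McFarland suspension diluted 10-4. […] Isoniazid and rifampicin as reference drugs.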

[2] = Cytotoxicity against human A431 cells assessed as cell viability at 30 uM after 48 hrs by CellTiter 96 aqueous one solution assay relative to control; type: cell-based, A-431; conditions: read-out: Activity
How it was run: (§2)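 HepG2 (DMEM, 10% FBS, 1 mM pyruvate) or A431 (DMEM, 10% FBS) seeded 10,000 cells/well, 24 h at 37 °C, 5% CO2, then 30 µM compound for 48 h. MTS reagent 60 min, absorbance 490 nm, background subtracted; 0.1% DMSO vehicle = 100%, 10% SDS = 0% viability.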

[3] = system: Mycobacterium avium; experiment: Antimycobacterial activity against Mycobacterium avium CNCTC My 330/88 after 14 days; type: functional; conditions: CNCTC My 330/88, 336 h
How it was run: (§3)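 M. avium was tested by microdilution in Šula's semisynthetic medium, with compounds dissolved in DMSO and serially diluted from 1000 down to 1. Inoculum was a 1.0 McFarland suspension diluted 10-5. Plates were incubated at 37 °C and read at 14 and 21 days. […] Isoniazid and rifampicin served as standards.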

[4] = system: Mycobacterium tuberculosis; experiment: Antimycobacterial activity against Mycobacterium tuberculosis H37Rv CNCTC My 331/88 after 14 days; type: functional; conditions: H37Rv CNCTC My 331/88, 336 h
How it was run: (§4)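 M. tuberculosis strains (H37Rv and clinical MDR/XDR isolates) tested by microdilution in Šula's semisynthetic medium. Compounds were dissolved in DMSO and tested at 32 to 0.03 µM in twofold steps. Inoculum was a 1.0 McFarland suspension diluted 10-3. Plates were incubated at 37 °C and read at 14 and 21 days.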

[5] = system: Mycobacterium tuberculosis; experiment: Antimycobacterial activity against XDR Mycobacterium tuberculosis Praha 131 after 14 days; type: functional; conditions: Praha 131, 336 h; how it was run: as §4
[6] = system: A-431; experiment: Cytotoxicity against human A431 cells assessed as reduction in cell viability after 48 hrs by CellTiter 96 aqueous one solution assay; type: cell-based; conditions: A-431, 48 h
[7] = system: Mycobacterium kansasii; experiment: Antimycobacterial activity against Mycobacterium kansasii 6509/96 after 7 days; type: functional; conditions: 6509/96, 168 h; how it was run: as §1
[8] = system: Mycobacterium kansasii; experiment: Antimycobacterial activity against Mycobacterium kansasii CNCTC My 235/80 after 21 days; type: functional; conditions: CNCTC My 235/80, 504 h; how it was run: as §1
[9] = system: Mycobacterium tuberculosis; experiment: Antimycobacterial activity against Mycobacterium tuberculosis H37Rv CNCTC My 331/88 after 21 days; type: functional; conditions: H37Rv CNCTC My 331/88, 504 h; how it was run: as §4
[10] = system: Mycobacterium kansasii; experiment: Antimycobacterial activity against Mycobacterium kansasii CNCTC My 235/80 after 14 days; type: functional; conditions: CNCTC My 235/80, 336 h; how it was run: as §1
[11] = system: Mycobacterium tuberculosis; experiment: Antimycobacterial activity against XDR Mycobacterium tuberculosis Praha 131 after 21 days; type: functional; conditions: Praha 131, 504 h; how it was run: as §4
[12] = Genotoxicity in Salmonella typhimurium TA98 at 30 uM in presence of rat liver S9 fraction by Ames test; type: toxicity, subcellular; conditions: salmonella enterica subsp. enterica serovar typhimurium, s9, 30 µM
How it was run: (§5)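 Microplate fluctuation Ames reverse-mutation test following kit instructions; TA98 detects frameshift and TA100 base-exchange mutations. Compound at 30 µM final with Aroclor-1254-induced rat liver S9 plus cofactors.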

[13] = system: Mycobacterium kansasii; experiment: Antimycobacterial activity against Mycobacterium kansasii 6509/96 after 21 days; type: functional; conditions: 6509/96, 504 h; how it was run: as §1
[14] = Genotoxicity in Salmonella typhimurium TA100 at 30 uM in presence of rat liver S9 fraction by Ames test; type: toxicity, subcellular; conditions: salmonella enterica subsp. enterica serovar typhimurium, s9, 30 µM; how it was run: as §5
[15] = system: Mycobacterium kansasii; experiment: Antimycobacterial activity against Mycobacterium kansasii 6509/96 after 14 days; type: functional; conditions: 6509/96, 336 h; how it was run: as §1
[16] = Cytotoxicity against human HepG2 cells assessed as cell viability at 30 uM after 48 hrs by CellTiter 96 aqueous one solution assay relative to control; type: cell-based; conditions: read-out: Activity; how it was run: as §2
[17] = system: Mycobacterium avium; experiment: Antimycobacterial activity against Mycobacterium avium CNCTC My 330/88 after 21 days; type: functional; conditions: CNCTC My 330/88, 504 h; how it was run: as §3
[18] = system: HepG2; experiment: Cytotoxicity against human HepG2 cells assessed as reduction in cell viability after 48 hrs by CellTiter 96 aqueous one solution assay; type: cell-based; conditions: HepG2, 48 h
[19] = system: Pichia kudriavzevii; experiment: Antifungal activity against Candida krusei ATCC 6258 CCM8271 at highest concentration measured after 24 to 48 hrs by alamar blue dye based broth microdilution assay; type: functional, organism-based
[20] = system: Klebsiella pneumoniae; experiment: Antibacterial activity against Klebsiella pneumoniae at highest concentration measured after 24 to 48 hrs by alamar blue dye based broth microdilution assay; type: functional, organism-based
[21] = system: Staphylococcus epidermidis; experiment: Antibacterial activity against Staphylococcus epidermidis at highest concentration measured after 24 to 48 hrs by alamar blue dye based broth microdilution assay; type: functional, organism-based
[22] = system: Aspergillus flavus; experiment: Antifungal activity against Aspergillus flavus CCM 8363 at highest concentration measured after 24 to 48 hrs by alamar blue dye based broth microdilution assay; type: functional, organism-based
[23] = system: Aspergillus fumigatus; experiment: Antifungal activity against Aspergillus fumigatus ATCC 204305 at highest concentration measured after 24 to 48 hrs by alamar blue dye based broth microdilution assay; type: functional, organism-based
[24] = system: Pseudomonas aeruginosa; experiment: Antibacterial activity against Pseudomonas aeruginosa ATCC 27853 CCM 3955 at highest concentration measured after 24 to 48 hrs by alamar blue dye based broth microdilution assay; type: functional, organism-based
[25] = system: Candida albicans; experiment: Antifungal activity against Candida albicans ATCC 24433 CCM 8320 at highest concentration measured after 24 to 48 hrs by alamar blue dye based broth microdilution assay; type: functional, organism-based
[26] = system: Staphylococcus aureus; experiment: Antibacterial activity against methicillin-resistant Staphylococcus aureus subsp. aureus ATCC 43300 CCM 4750 at highest concentration measured after 24 to 48 hrs by alamar blue dye based broth microdilution assay; type: functional, organism-based
[27] = system: Lichtheimia corymbifera; experiment: Antifungal activity against Lichtheimia corymbifera CCM 8077 at highest concentration measured after 24 to 48 hrs by alamar blue dye based broth microdilution assay; type: functional, organism-based
[28] = system: Serratia marcescens; experiment: Antibacterial activity against Serratia marcescens at highest concentration measured after 24 to 48 hrs by alamar blue dye based broth microdilution assay; type: functional, organism-based
[29] = system: Trichophyton interdigitale; experiment: Antifungal activity against Trichophyton interdigitale ATCC 9533 CCM 8377 at highest concentration measured after 72 to 120 hrs by alamar blue dye based broth microdilution assay; type: functional
[30] = system: Escherichia coli; experiment: Antibacterial activity against Escherichia coli ATCC 25922 CCM 3954 at highest concentration measured after 24 to 48 hrs by alamar blue dye based broth microdilution assay; type: functional, organism-based
[31] = system: Candida parapsilosis; experiment: Antifungal activity against Candida parapsilosis ATCC 22019 CCM 8260 at highest concentration measured after 24 to 48 hrs by alamar blue dye based broth microdilution assay; type: functional, organism-based
[32] = system: Enterococcus faecalis; experiment: Antibacterial activity against Enterococcus faecalis ATCC 29212 CCM 4224 at highest concentration measured after 24 to 48 hrs by alamar blue dye based broth microdilution assay; type: functional, organism-based
[33] = system: Staphylococcus aureus; experiment: Antibacterial activity against Staphylococcus aureus subsp. aureus ATCC 29213 CCM 4223 at highest concentration measured after 24 to 48 hrs by alamar blue dye based broth microdilution assay; type: functional, organism-based
[34] = system: Candida tropicalis; experiment: Antifungal activity against Candida tropicalis ATCC 750 CCM 8264 at highest concentration measured after 24 to 48 hrs by alamar blue dye based broth microdilution assay; type: functional, organism-based

| SMILES | MIC99 [1] | viability at 48 h, 30 µM [2] | MIC99 [3] | MIC99 [4] | MIC99 [5] | IC50 [6] | MIC99 [7] | MIC99 [8] | MIC99 [9] | MIC99 [10] | MIC99 [11] | Activity [12] | MIC99 [13] | Activity [14] | MIC99 [15] | viability at 48 h, 30 µM [16] | MIC99 [17] | IC50 [18] | Activity [19] | Activity [20] | other results |
| --- | --- | --- | --- | --- | --- | --- | --- | --- | --- | --- | --- | --- | --- | --- | --- | --- | --- | --- | --- | --- | --- |
| O=[N+]([O-])c1cc(-c2nnc(SCc3ccc(Cl)c(Cl)c3)n2Cc2ccccc2)cc(C(F)(F)F)c1 | 4 µM (≈ 2.16 µg/mL) | 80% | 250 µM (≈ 135 µg/mL) | 2 µM (≈ 1.08 µg/mL) | 2 µM (≈ 1.08 µg/mL) | > 30 µM | 4 µM (≈ 2.16 µg/mL) | 4 µM (≈ 2.16 µg/mL) | 2 µM (≈ 1.08 µg/mL) | 4 µM (≈ 2.16 µg/mL) | 2 µM (≈ 1.08 µg/mL) | Non-Toxic | 8 µM (≈ 4.31 µg/mL) | Non-Toxic | 4 µM (≈ 2.16 µg/mL) | 104% | 250 µM (≈ 135 µg/mL) | > 30 µM |  |  |  |
| Cn1c(SCc2ccc(Cl)cc2)nnc1-c1cc([N+](=O)[O-])cc([N+](=O)[O-])c1 | 0.25 µM (≈ 0.101 µg/mL) | 85% | 8 µM (≈ 3.25 µg/mL) | 0.125 µM (≈ 0.0507 µg/mL) | 0.125 µM (≈ 0.0507 µg/mL) | > 30 µM | 0.125 µM (≈ 0.0507 µg/mL) | 0.5 µM (≈ 0.203 µg/mL) | 0.125 µM (≈ 0.0507 µg/mL) | 0.5 µM (≈ 0.203 µg/mL) | 0.125 µM (≈ 0.0507 µg/mL) | Non-Toxic | 0.5 µM (≈ 0.203 µg/mL) | Non-Toxic | 0.25 µM (≈ 0.101 µg/mL) | 104% | 8 µM (≈ 3.25 µg/mL) | > 30 µM | inactive | inactive | Activity [21]: inactive; Activity [22]: inactive; Activity [23]: inactive; Activity [24]: inactive; Activity [25]: inactive; Activity [26]: inactive; Activity [27]: inactive; Activity [28]: inactive; Activity [29]: inactive; Activity [30]: inactive; Activity [31]: inactive; Activity [32]: inactive; Activity [33]: inactive; Activity [34]: inactive |
| O=[N+]([O-])c1cc(-c2nnc(SCc3ccc(Cl)cc3)n2Cc2ccccc2)cc([N+](=O)[O-])c1 | 0.125 µM (≈ 0.0602 µg/mL) | 95% | 62 µM (≈ 29.9 µg/mL) | 0.125 µM (≈ 0.0602 µg/mL) | 0.125 µM (≈ 0.0602 µg/mL) | > 30 µM | 0.06 µM (≈ 0.0289 µg/mL) | 0.5 µM (≈ 0.241 µg/mL) | 0.25 µM (≈ 0.12 µg/mL) | 0.25 µM (≈ 0.12 µg/mL) | 0.25 µM (≈ 0.12 µg/mL) | Toxic | 0.125 µM (≈ 0.0602 µg/mL) | Non-Toxic | 0.125 µM (≈ 0.0602 µg/mL) | 105% | 62 µM (≈ 29.9 µg/mL) | > 30 µM | inactive | inactive | Activity [21]: inactive; Activity [22]: inactive; Activity [23]: inactive; Activity [24]: inactive; Activity [25]: inactive; Activity [26]: inactive; Activity [27]: inactive; Activity [28]: inactive; Activity [29]: inactive; Activity [30]: inactive; Activity [31]: inactive; Activity [32]: inactive; Activity [33]: inactive; Activity [34]: inactive |
